Source: PubChem
DNA FID counter – compounds displacing fluorescent DNA intercalator, primary screen, artefact control for HCV NS3 helicase inhibitor project, biochemical, FID fluorescence; DNA fluorescent intercalator displacement; inhibition, % at 7.9 µM; 290,000 compounds, 0.17% hits; AID 1845, 2009; in the data active = inhibition above about 37%;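 note: higher means more ethidium bromide displaced from hairpin DNA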
HCV core dimer – inhibitors of HCV core protein dimerization, primary screen, biochemical, TR-FRET, high-throughput; TR-FRET GST/Flag-core106 dimerization, 1536-well; inhibition, % at 5 µM; 300,000 compounds, 0.33% hits; AID 1899, 2009;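 active = inhibition above the mean of all tested compounds plus 3 SD, set per screening campaign, cut at about 45% in these data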
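Test system: GST/Flag-tagged HCV core106 proteins; Medium: KF-containing HEPES buffer, pH 7.45, DTT, CHAPS, BSA; Times: compound-protein-antibody incubation 4 h at 22.5 °C; Detection: TR-FRET 671 and 617 nm emission; Benchmarks: wells lacking GST-core106 and wells with excess unlabelled core106.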
NRP1-CendR mod – modulators of CendR peptide binding to NRP-1, primary screen, biochemical, fluorescence polarization, uHTS. inhibition, % at 25 µM. FAM-RPARPAR peptide binding to NRP-1. Neuropilin-1 (Homo sapiens), O14786. 360,000 compounds, 0.85% hits;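 active = inhibition or corrected inhibition above about 18%, plus a signal ratio from 0.5 to 1.5, limit read from the data, passing the limit was not always enough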
Target sequence (O14786 whole entry, looked up): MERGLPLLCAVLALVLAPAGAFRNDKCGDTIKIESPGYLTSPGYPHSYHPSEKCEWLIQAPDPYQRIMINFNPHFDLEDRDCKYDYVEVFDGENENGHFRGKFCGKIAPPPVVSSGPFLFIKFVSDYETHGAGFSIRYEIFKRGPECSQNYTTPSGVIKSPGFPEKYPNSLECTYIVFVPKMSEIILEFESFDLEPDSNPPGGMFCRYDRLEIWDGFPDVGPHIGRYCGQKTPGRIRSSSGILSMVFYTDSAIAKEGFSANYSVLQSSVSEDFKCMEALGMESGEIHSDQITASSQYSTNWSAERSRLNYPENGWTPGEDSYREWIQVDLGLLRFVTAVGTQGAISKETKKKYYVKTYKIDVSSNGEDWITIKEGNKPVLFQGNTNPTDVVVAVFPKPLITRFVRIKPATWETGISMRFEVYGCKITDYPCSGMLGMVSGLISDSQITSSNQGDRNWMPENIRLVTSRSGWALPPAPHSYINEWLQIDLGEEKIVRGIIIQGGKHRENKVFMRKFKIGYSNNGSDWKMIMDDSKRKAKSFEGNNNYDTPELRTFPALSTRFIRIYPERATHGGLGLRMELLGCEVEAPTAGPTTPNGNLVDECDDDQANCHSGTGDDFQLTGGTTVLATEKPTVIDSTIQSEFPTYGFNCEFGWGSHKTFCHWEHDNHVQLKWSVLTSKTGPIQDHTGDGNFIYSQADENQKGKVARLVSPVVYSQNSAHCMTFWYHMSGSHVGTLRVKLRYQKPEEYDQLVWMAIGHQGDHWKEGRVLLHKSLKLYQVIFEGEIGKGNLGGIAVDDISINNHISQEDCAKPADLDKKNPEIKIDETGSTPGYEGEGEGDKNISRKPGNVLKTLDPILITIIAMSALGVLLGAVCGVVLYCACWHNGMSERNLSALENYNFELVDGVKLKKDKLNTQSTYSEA
MEX-5 binding – MEX-5 zinc finger RNA-binding disruptors – biochemical, C. elegans, fluorescence polarization, MLPCN library, primary screen; 300,000 compounds, 0.38% hits; AID 1832, 2009; Zinc finger protein mex-5 (Caenorhabditis elegans), Q9XUB2; MEX-5/FITC-TCR2 RNA binding; active compounds read low; activity score (negative = inhibition of binding), % at 10 µM;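 active = inhibition past about -25% in most replicates, and total fluorescence under double the plate's negative control median, limit read from the data; inconclusive = replicates evenly split on the limit, or fluorescence at least double controls; inactive = too little inhibition in most replicates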
Numbers stand for hits; . = inactive; ? = inconclusive; / = no result shown. The list is not random: actives were taken first. Their share in the collection is about 1.5%.

SMILES	DNA FID counter	HCV core dimer	NRP1-CendR mod	MEX-5 binding
OC(c1ccccc1)(c1ccccc1)C1CCN(CCCOc2ccc3c(c2)CCCC3)CC1	/	/	.	/
Cc1ccc(C(NC(=O)C2CCN(CCOc3ccccc3)CC2)c2ccccn2)cc1 (stereo unspecified)	/	/	.	/
O=C(c1ccccc1)N1CCN(c2cc(Cl)nc3cc(-c4cccc(Cl)c4)nn23)CC1	/	/	.	/
CC(=O)C1=CCC(c2ccco2)N(S(=O)(=O)c2ccc(C)cc2)C1 (stereo unspecified)	/	/	.	/
Cc1ncc(S(=O)(=O)c2ccccc2)c(-c2ccccc2)n1	.	.	.	.
CC(C)CN1C(=O)c2ccc(NC(=O)c3ccco3)cc2C1=O	.	.	.	.
CCCNC(=O)C1(C)CCN1C(=O)c1cc(C)n(C)n1 (stereo unspecified)	/	/	.	/
CCOC(=O)Cc1csc(NC(=O)CSc2ncnc3c2cnn3-c2ccccc2Cl)n1	.	/	21.3	.
CCC(C)Sc1nc2c(c(=O)[nH]1)C(c1cccs1)C1=C(CCCC1=O)N2 (stereo unspecified)	.	57	.	.
O=C1c2cccc3cccc(c23)C(=O)N1Cc1cccnc1	.	.	.	.
COc1ccc2nc(C)cc(Nc3ccc(N4CCN(C)CC4)cc3)c2c1	83.6	.	.	.
CCCCCc1cc(=O)oc2c(C(CCN3CCCCC3)c3ccc(OC)cc3)c(OC)cc(OC)c12 (stereo unspecified)	/	.	26	.
CCN(CC)C(=O)Cn1cc(S(=O)(=O)CC(=O)NCc2ccc(C)cc2)c2ccccc21	.	.	22	.
CNC(=O)NC(=O)CSc1cccc(C(F)(F)F)c1	.	.	38.0	.
C=CCn1c(SCC(=O)Nc2ncc(Cc3ccc(Br)cc3)s2)nnc1-c1ccncc1	.	.	23.4	.
CCc1nc2ccc(C(=O)NCCCN3CCCC3=O)cn2c1N(C=O)CC	/	/	.	/
CC(=O)OCC1OC(OCc2cn(C[C@H]3CC[C@H](Cn4cc(COC5OC(COC(C)=O)C(OC(C)=O)C(OC(C)=O)C5OC(C)=O)nn4)O3)nn2)C(OC(C)=O)C(OC(C)=O)C1OC(C)=O (stereo partly specified)	.	.	19	.
COc1ccc(-c2ccc(C(=O)NCc3ccncc3)c3occc23)c(C)c1	/	/	.	/
Cc1ccc(C(=O)NC(=S)c2c(C)cc3ccccn23)cc1	/	/	.	/
COc1ccc(C2=CC(=O)C[C@H](c3ccc(OC)c(OC)c3)C2)cc1	/	/	20.6	/
CCOC(=O)c1ccc(CC(=O)c2oc3cc(O)ccc3c2C)o1	.	.	.	.
CCOC(=O)Cn1c(=O)c(-c2ccccc2N)nc2ccccc21	/	.	.	.
CS(=O)(=O)N(CC(=O)Nc1ccccc1F)C1CCCCC1	.	.	22.9	.
CCCNC(=O)N1C[C@H](O)COC[C@@H]2O[C@@H](CC(=O)NCCCN3CCOCC3)CC[C@H]21	/	/	.	/
CCN(CC(=O)Nc1ccc(OC)cc1)C(=O)Cc1cccs1	/	51.8	.	.
SMILES	DNA FID counter	HCV core dimer	NRP1-CendR mod	MEX-5 binding
Cn1c(=O)c2c(nc(OC3CCCCCC3)n2C)n(C)c1=O	/	/	.	/
CC(C)C[C@@H](CN1CCC[C@H]1CN1C(=O)C(=O)NC[C@@H]1Cc1ccccc1)N1C[C@H](Cc2ccc(O)cc2)N(CC2CCCCCC2)C(=O)C1=O	/	/	.	/
O=C(Cn1c(=O)n(Cc2ccco2)c(=O)c2c3c(sc21)CCCC3)Nc1ccccc1	.	48	.	.
COc1ccc(N2CCN(C(=O)c3ccc4c(c3)NC(=O)C(CSCc3c(F)cccc3Cl)N4)CC2)cc1 (stereo unspecified)	.	67.3	/	.
CCN1C(=O)/C(=C/c2c(C)nn(C)c2C)SC1=S	.	.	.	-30.2
NC(=O)Cn1c(=O)n(Cc2ccco2)c(=O)c2c3c(sc21)CCCCC3	.	.	.	.
CC(=O)Nc1ccc(C(=O)N2CCCCC2c2cc(C(=O)NC(C)C)no2)cc1 (stereo unspecified)	/	/	44	/
COc1ccc(-n2c(=S)[nH]c3cc(C(=O)NCCCN4CCOCC4)ccc3c2=O)cc1	.	.	.	.
C=COC(=O)CSc1snc(SCC(=O)OC)c1C#N	.	89	.	.
COc1ccc(/C=C2\CN(Cc3ccccc3)C/C(=C\c3ccc(OC)cc3OC)C2=O)c(OC)c1	.	48.7	.	.
COc1ccc(N2CCN(C(=O)c3ccc4c(c3)NC(=O)C(CSCc3cccc(F)c3)N4)CC2)cc1 (stereo unspecified)	.	.	/	.
COCc1ccccc1Cn1cnc2c1c(=O)n(C)c(=O)n2C	.	.	35.4	.
Cc1cnc(CNc2nc3cc(-c4ccccc4C)sc3c(=O)n2C)cn1	/	/	28	/
C1CCc2nc3c(nc2C1)CCCC3	.	.	.	.
COc1cc(C(=O)N2CCC2(C)C(=O)O)cc(OC)c1OC (stereo unspecified)	/	/	.	/
CCN(CC)C(=O)c1csc(COCCO)n1	/	/	.	/
C[C@@H](c1ccccc1)N1C[C@H](COCc2ccccc2)Oc2cc(N3CC[C@H](O)C3)ccc2S1(=O)=O	/	/	.	/
CCN1C/C(=C\c2cc(OC)c(OC)c(OC)c2)C2=NN(c3ccccc3)C(c3cc(OC)c(OC)c(OC)c3)C2C1 (stereo unspecified)	/	/	.	/
CC1CCC(NC(=O)CSc2nncn2C)CC1 (stereo unspecified)	/	/	23	/
Cn1c(=O)c2[nH]c(CCNC(=O)c3ccccc3)nc2n(C)c1=O	/	/	18.4	/
CC(C)n1nnnc1C1c2ccccc2C(=O)N1CCOc1ccccc1 (stereo unspecified)	/	/	.	/
COc1cc(NCc2ccccc2)c2ncn(C(C)C)c2c1	/	/	.	/
COc1ccc(S(=O)(=O)N2CCOCC2)cc1NC(=O)c1c(C)noc1C	/	/	.	/
Cc1ccc2c(c1)C(c1ccncc1)=NNC(c1ccc(F)cc1)=N2	.	.	36	.
Cc1cc(NC(=O)c2ccc3[nH]c(C)c(C)c3c2)ccn1	37.4	/	.	.
SMILES	DNA FID counter	HCV core dimer	NRP1-CendR mod	MEX-5 binding
C/C(=C/c1ccccc1)C(=O)N1CCN(c2ccccc2F)CC1	.	.	.	.
NC1=C(Br)C(=O)c2ncccc2C1=O	/	/	27.7	/
CCC(c1nnc(SCC(=O)Nc2ccc(N3CCOCC3)cc2)n1Cc1ccccc1)N(C)C (stereo unspecified)	/	.	27	.
Cc1ccc2nc3c(cc(C(=O)NCc4ccco4)c(=N)n3Cc3ccco3)c(=O)n2c1	.	70	.	.
O=C(COC(=O)c1cccnc1)Nc1cccc(Cl)c1	.	.	.	.
Cc1cc(/C=C(\C#N)c2nc3ccccc3[nH]2)c(C)n1C	.	.	.	-28
O=C(COC(=O)CCN1C(=O)/C(=C\C=C\c2ccccc2)SC1=S)Nc1cc(F)ccc1F	.	60	.	.
CSc1ccc(Cn2c(C)c(C(=O)NCc3cccc(C(F)(F)F)c3)sc2=O)cc1	/	/	.	/
